In data set [1] the test system is HeLa. In words: Minimum inhibitory concentration required to inhibit Coxsackie B4 virus. It is filed as functional. Conditions: Homo sapiens. The procedure, abridged:
(§1)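 HeLa cell cultures infected with vesicular stomatitis virus, Coxsackie B4 virus or respiratory syncytial virus. The read-out is the minimum inhibitory concentration (MIC), with compounds tested up to 100 or 700 μM.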

Data set [2] relates to HeLa. In words: Minimum inhibitory concentration required to inhibit vesicular stomatitis virus. The class given is functional. The settings on record: Homo sapiens. In a few lines: as §1
Data set [3] deals with HeLa. The data set is described as follows: Minimum inhibitory concentration required to inhibit respiratory syncytial virus. The class given is functional. The settings on record: Homo sapiens. The procedure, abridged:
as §1

Data set [4] in a line: Minimum cytotoxic concentration was determined. The settings on record: human. In a few lines:
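Human embryonic lung (HEL) cell cultures, run alongside the CMV (AD-169, Davis) and VZV (OKA, 07/1) antiviral tests. Minimum cytotoxic concentration is the lowest compound level that causes cytotoxicity.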

The subject of the next data set is MT4. In words: Ratio of cytotoxicity to antiviral activity was determined. It is filed as functional, Homo sapiens. In a few lines:
(§2)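 MT-4 cells infected with HIV-1 (strain IIIB) or HIV-2 (strain ROD), with viability read by MTT. The read-out is the 50% inhibitory concentration (IC50). CC50 was measured in MT-4 cells, and the selectivity index was calculated as CC50/IC50.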

Data set [5] deals with Cytomegalovirus. The data set is described as follows: Activity against CMV (AD-169 strain) was determined. Conditions: Human betaherpesvirus 5. It is filed as functional, organism-based. The procedure, abridged: (§3)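 Human embryonic lung (HEL) cell cultures infected with human cytomegalovirus, AD-169 or Davis strain. The read-out is the 50% effective concentration (EC50). Cytotoxicity was measured in the same cells as the 50% cytotoxic concentration (CC50).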

The subject of data set [6] is Cytomegalovirus. The data set is described as follows: Activity against CMV (Davis strain) was determined. It is filed as functional, organism-based. Conditions: Human betaherpesvirus 5. In a few lines: as §3
For data set [7], the target named is T1, Adenosylhomocysteinase (Homo sapiens, UniProt P23526). In words: Inhibition of recombinant Placental Adenosylhomocysteinase.
Target sequence in this assay (P23526 whole entry): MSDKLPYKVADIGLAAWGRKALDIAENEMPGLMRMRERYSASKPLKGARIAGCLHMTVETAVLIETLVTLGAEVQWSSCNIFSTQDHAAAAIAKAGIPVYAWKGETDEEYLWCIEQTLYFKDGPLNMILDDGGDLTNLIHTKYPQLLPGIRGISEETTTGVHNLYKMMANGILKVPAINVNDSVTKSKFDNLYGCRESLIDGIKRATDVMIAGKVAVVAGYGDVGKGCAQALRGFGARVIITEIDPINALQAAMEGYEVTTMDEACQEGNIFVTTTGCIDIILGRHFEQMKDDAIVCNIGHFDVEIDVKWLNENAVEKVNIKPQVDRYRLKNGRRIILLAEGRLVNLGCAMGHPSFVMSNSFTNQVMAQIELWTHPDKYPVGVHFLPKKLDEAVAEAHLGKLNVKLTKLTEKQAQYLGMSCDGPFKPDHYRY
Data set [8] concerns the target T1, Adenosylhomocysteinase.
Target sequence in this assay (P23526 2-432 limits assumed): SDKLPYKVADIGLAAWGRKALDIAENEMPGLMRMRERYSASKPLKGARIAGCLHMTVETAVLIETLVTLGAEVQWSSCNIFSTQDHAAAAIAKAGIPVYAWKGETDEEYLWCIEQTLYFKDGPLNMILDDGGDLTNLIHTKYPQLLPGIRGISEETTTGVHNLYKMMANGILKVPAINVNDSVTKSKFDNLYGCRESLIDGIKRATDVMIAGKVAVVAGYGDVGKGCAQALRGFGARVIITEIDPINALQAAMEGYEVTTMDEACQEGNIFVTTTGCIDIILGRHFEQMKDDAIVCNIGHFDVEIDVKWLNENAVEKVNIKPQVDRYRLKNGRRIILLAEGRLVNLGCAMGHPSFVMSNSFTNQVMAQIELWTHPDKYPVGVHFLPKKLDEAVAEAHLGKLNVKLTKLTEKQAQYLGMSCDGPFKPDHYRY
Data set [9] has as its system Human immunodeficiency virus 2. In words: Inhibition concentration required to inhibit ROD strain was determined by MT-4/MTT assay. The class given is functional, organism-based. The procedure, abridged:
as §2
(Formazan colour is commonly taken as a measure of viable cells.)

Data set [10] deals with T1, Adenosylhomocysteinase. In words: Inhibition of recombinant human placental AdoHcy hydrolase. The procedure, abridged:
(§4)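 Recombinant enzyme (2.5 μg) preincubated with inhibitor at 0–200 μM for 0–20 min at 37 °C in 50 mM potassium phosphate, pH 7.2, 1 mM EDTA. Residual synthetic-direction activity was measured with 1 mM Ado and 1 mM Hcy for 1 min at 37 °C, stopped with HClO4, and AdoHcy quantified by reversed-phase HPLC at 258 nm. Ki and kinact came from fitting kobs = kinact[I]/(Ki+[I]).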
Target sequence in this assay (P23526 whole entry): as the sequence (P23526 whole entry) above

Data set [11] deals with Human immunodeficiency virus 1. The data set is described as follows: Inhibition concentration required to inhibit HIV-IIIB was determined by MT-4/MTT assay. It is filed as functional, organism-based. The procedure, abridged:
as §2

Data set [12] concerns Human immunodeficiency virus 1. In words: Inhibition concentration required to inhibit HIV-1 was determined by MT-4/MTT assay. The class given is functional, organism-based. The procedure, abridged:
as §2

In data set [13] the test system is Human immunodeficiency virus 2. In words: Inhibition concentration required to inhibit HIV-2 was determined by MT-4/MTT assay. It is filed as functional, organism-based. The procedure, abridged: as §2
The target of data set [14] is T1, Adenosylhomocysteinase. The data set is described as follows: Rate at which the compound inactivates human placental AdoHcy hydrolase enzyme was determined. It is filed as functional. In a few lines:
as §4
Target sequence in this assay (P23526 2-432 limits assumed): as the sequence (P23526 2-432 limits assumed) above

Bounds are passed on as bounds.

In the case of `C#C/C=C\[C@H]1OC(n2ccc(=O)[nH]c2=O)[C@H](O)[C@@H]1O` (some centres not stated), the MIC against HeLa [1], in the data set with HeLa [2] and in the data set on HeLa [3] was greater than 100 µM throughout. The MCC in [4] was no less than 350 µM. The CC50/IC50 in the data set with MT4 is recorded as 7.

Regarding `C#C/C=C/[C@H]1OC(n2ccc(=O)[nH]c2=O)[C@H](O)[C@@H]1O` (some centres not stated), the MIC in the data set with HeLa [1], in the data set on HeLa [2] and against HeLa [3] was greater than 700 µM each time. In addition, the MCC in [4] is no less than 350 µM.

Compound `CCOC(=O)/C=C\C#C[C@H]1OC(n2cnc3c(N)ncnc32)[C@H](O)[C@@H]1O` (some centres not stated) yielded an MCC in [4] of no less than 11 µM.

A word on the EC50: it is the concentration that produces a half-maximal response. High values mean a less potent agent, low ones a more potent agent. By Ki is commonly meant the dissociation constant of the complex between target and ligand, obtained from inhibition or displacement. On to `C#C/C=C/[C@H]1OC(n2cnc3c(N)ncnc32)[C@H](O)[C@@H]1O` (some centres not stated), for which the EC50 turned out to be 50000 nM in the data set with Cytomegalovirus [5] and 30000 nM with Cytomegalovirus [6]. The MIC in the data set on HeLa [1], against HeLa [2] and against HeLa [3] was greater than 100 µM each time. Moreover, the Ki at Adenosylhomocysteinase [7] amounted to 550 nM. In [4], the MCC was no less than 350 µM. This compound also yielded a K inact on Adenosylhomocysteinase [8] of 2.57 min⁻¹.

One may read the IC50 as the concentration needed to halve the response being measured. A low value points to greater potency in that assay. In the case of `Nc1ncnc2c1ncn2C1O[C@H](/C=C/C#CI)[C@@H](O)[C@H]1O` (some centres not stated), the IC50 in data set [9], in [11], in [12] and in data set [13] was 1100 nM throughout. In addition, the MIC against HeLa [1], in the data set on HeLa [2] and against HeLa [3] was greater than 100 µM each time. Moreover, the Ki on Adenosylhomocysteinase [10] came out at 118000 nM. This compound also came in with a K inact on Adenosylhomocysteinase [14] of 1.49 min⁻¹. Besides, the MCC in [4] is no less than 50 µM. In addition, the CC50/IC50 in the data set with MT4 was 7.

For `C#C/C=C\[C@H]1OC(n2cnc3c(N)ncnc32)[C@H](O)[C@@H]1O` (some centres not stated), the MIC in the data set on HeLa [1], with HeLa [2] and against HeLa [3] was greater than 700 µM throughout. In data set [4], this compound registered an MCC of no less than 350 µM.

With `O=c1ccn(C2O[C@H](/C=C/C#CI)[C@@H](O)[C@H]2O)c(=O)[nH]1` (some centres not stated), the IC50 in data set [9], in data set [11], in [12] and in [13] was 1800 nM in each case. The MIC in the data set with HeLa [1], with HeLa [2] and against HeLa [3] was greater than 100 µM in each case. Besides, the MCC in data set [4] was no less than 50 µM. Further, the CC50/IC50 in the data set on MT4 came out at 3.

These data come from ChEMBL document CHEMBL1138785, “Stereoselective synthesis of sugar-modified enyne analogues of adenosine and uridine. Interaction with S-adenosyl-L-homocysteine hydrolase and antiviral and cytotoxic effects” (J Med Chem, 2004).
